# From PubChem BioAssay
# Only some compounds are listed: those with a hit (about 1.8% of all), similar ones and a draw of the others.
# HSV replic up: enhancers of HSV replication in host cells, fold increase, host cell viability; AID 1956, 2009; HSV replication augmentation in cells; hit rate 0.005% among 220,000; maximum fold increase; in the data active = maximum fold increase above about 1.5; inconclusive = no clear call, values can overlap the other calls; tested in PC3 cells
# Autophagy HCS: autophagy modulators in MEF cells, primary screen, imaging, high-content, MEF GFP-LC3 | calls only at 10 µM (by protocol) | MEF GFP-LC3 puncta imaging; test concentration mostly 10 µM | hit rate 0.98% among 190,000;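 active = percentage of spot-positive cells more than 3 SD above its plate mean, without a fluorescence outlier flag or 80% toxicity; inconclusive = no clear call, values can overlap the other calls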;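 also: spot-positive cell cutoff set from DMSO-treated cells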
# TNF death inh: inhibitors of TNF-alpha triggered necroptosis, primary screen, cell-based, Jurkat FADD-/-, single concentration. Jurkat FADD-/- TNF necroptosis rescue, ATP luminescence, 24 h; 0 = TNF only, 100 = no-TNF cells. activation (protection from cell death), % at 10 µM. hit rate 0.068% among 220,000;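 active = activation, meaning protection from cell death, of at least 50% relative to plate controls; inactive = activation below 50%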;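 also: necroptosis triggered by 40 ng/mL TNF-alpha added together with compound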
# Dynein cargo inh: inhibitors of GR-EGFP nuclear translocation, primary screen, dynein cargo transport inhibitor project, imaging, high-content, 3617.4 mouse cells | test concentration mostly 20 µM; stimulated with dexamethasone, 1 µM; stronger effect = lower value | z-score, hits read low | hit rate 0.47% among 220,000 | AID 1381, 2008;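 active = plate z-score of nuclear minus cytoplasmic receptor signal below a set negative limit, without overly bright fluorescence or cell loss, cut at about -3.5 in these data, passing the limit was not always enough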;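 also: z-score of nuclear minus cytoplasmic ring GR-EGFP intensity difference per well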
#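 Buffer or medium: tet-free, stripped-serum medium; reagent: dexamethasone at 1.0 µM final, 30 min; incubation: 48 h induction, 1 h compound, 30 min dex at 37 °C; measured by: formaldehyde fixation, Hoechst nuclear stain, 10x automated fluorescence imaging; read-out: nuclear-to-cytoplasmic GR-EGFP distribution per well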
# Furin inh: human furin inhibitors, primary screen, biochemical, fluorescence intensity; P09958; purified furin, fluorogenic substrate cleavage; inhibition, % at 20 µM or 30 µM; hit rate 0.061% among 220,000; AID 463115, 2010; in the data active = inhibition above about 25%
# Target sequence (P09958 108-714 limits assumed): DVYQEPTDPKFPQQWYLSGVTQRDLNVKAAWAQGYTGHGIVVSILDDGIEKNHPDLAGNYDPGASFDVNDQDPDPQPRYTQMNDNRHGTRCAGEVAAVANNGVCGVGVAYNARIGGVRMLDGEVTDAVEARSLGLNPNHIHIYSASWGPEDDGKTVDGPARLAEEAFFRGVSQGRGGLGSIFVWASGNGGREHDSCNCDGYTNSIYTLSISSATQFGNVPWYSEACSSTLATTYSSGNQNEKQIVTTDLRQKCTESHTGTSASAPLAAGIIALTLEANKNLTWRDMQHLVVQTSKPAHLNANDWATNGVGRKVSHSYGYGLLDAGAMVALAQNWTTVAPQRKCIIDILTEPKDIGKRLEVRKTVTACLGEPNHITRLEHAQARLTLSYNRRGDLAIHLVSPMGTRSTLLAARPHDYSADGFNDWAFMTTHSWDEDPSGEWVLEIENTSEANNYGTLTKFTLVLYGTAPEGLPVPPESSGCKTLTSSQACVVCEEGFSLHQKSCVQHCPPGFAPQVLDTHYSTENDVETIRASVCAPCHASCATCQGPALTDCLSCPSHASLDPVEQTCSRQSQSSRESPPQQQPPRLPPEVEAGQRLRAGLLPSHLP
# L929 necroptosis: inhibitors of zVAD-triggered necroptosis, primary screen, L929 cells. AID 1377, 2008. hit rate 0.38% among 220,000. L929 zVAD necroptosis rescue, ATP luminescence, 24 h; with zVAD 60 µM. viability rescue, % at 10 µM;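 active = activation, scaled between plate controls, above about 75%, limit read from the data; inactive = activation under that limit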;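 also: 0% = zVAD with DMSO and 100% = DMSO alone without zVAD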
# * hit, by the source's call; i = inactive; ? = inconclusive; . = not tested or not shown; + = active, no number.
SMILES,HSV replic up,Autophagy HCS,TNF death inh,Dynein cargo inh,Furin inh,L929 necroptosis
Cc1cccc(NC2=Nc3ccccc3N3C2=Nc2c(c(C)nn2-c2ccccc2)C3c2ccc(O)c(O)c2)c1 (stereo not given),i,i,-10,-0.42,-6,0
Cc1ccc2nc(/C(C#N)=C/c3ccc(-c4cccc([N+](=O)[O-])c4)o3)[nH]c2c1,?,+,5,-0.068,-1,4
CN1N=C(C(C)(C)C)CSC1=Nc1ccccc1,i,.,1,-0.93,-14,1
COC(=O)[C@@H]1C[C@]2(OC(=O)c3ccccc3)C=CC(=O)C[C@@H]2N1C(=O)OCc1ccccc1,i,i,-20,-6.5*,-21,31
Nc1nonc1-c1nc2ccccc2n1Cc1ccccc1,i,+,-8,0.78,-23,0
N=C1S/C(=C\c2ccc(-c3cccc(Cl)c3)o2)C(=O)N1c1nccs1,i,+,1,-0.88,-1,11
COc1cc(/C=C2\COC/C(=C\c3cc(OC)c(OC)c(OC)c3)C2=O)cc(OC)c1OC,i,.,9,-6.6*,-12,14
O=C(Cn1c(O)c(/C=C2\C=Nc3ccccc32)sc1=O)Nc1ccc2c(c1)OCO2,i,+,0,-0.067,-7,0
COC(=O)c1cn(CCOc2ccccc2)c2ccccc12,i,+,4,-0.57,-17,2
Cc1ccc2cc(C#N)c(SCc3nnc(-c4ccccc4[N+](=O)[O-])o3)nc2c1,i,+,3,0.09,-14,0
COC(=O)C1C(=O)/C(=C/N(C)C)C(=O)CC1(C)C (stereo not given),i,i,-1,-0.23,38*,7
Cc1ccc(S(=O)(=O)Oc2ccccc2/C=N/NC(N)=S)cc1,i,+,-20,-0.29,-16,1
COc1ccc(/C=C(\C#N)c2nc3ccc(C)cc3[nH]2)cc1Oc1ccc(C(F)(F)F)cc1[N+](=O)[O-],.,+,-2,-0.3,-13,0
CCOC(=O)N1CCN(c2c(F)cc3[nH]c(=S)[nH]c3c2Br)CC1,i,+,-16,0.44,-16,-1
COc1cc(/C=C/C(=O)OCC(=O)NC(=O)NC(C)C)ccc1O,i,.,3,-0.56,27*,69
CNC(=O)CSCc1c(F)cccc1Cl,i,i,-2,1.6,-13,0
COc1ccccc1CNC(=O)Cn1nnc(-c2ccncc2)n1,i,i,1,-0.54,-11,86*
CN(C)S(=O)(=O)c1ccc(Cl)c(NC(=O)c2ccncc2)c1,i,i,1,-0.2,-28,0
Cc1ccc(C(=O)NC(=S)Nc2ccc3[nH]c(=O)[nH]c3c2)cc1,i,i,2,-0.0027,-21,6
O=C1C(c2ccnc3ccccc23)=C(O)c2ccccc21,i,+,-1,0.4,-20,53
CCc1ccc2[nH]c(=O)c(CN(Cc3ccc(OC)cc3)Cc3nnnn3CCOC)cc2c1,i,+,-1,-0.53,-1,1
COc1ccc(N2CCN(S(=O)(=O)c3cccc4cccnc34)CC2)cc1,i,.,0,-0.32,-17,1
COc1cccc(C(=O)N/N=C(/c2ccccc2)c2ccccn2)c1,i,+,-15,1,5,57
Cc1cc(C)c(S(=O)(=O)N2CCOC2CNC(=O)C(=O)NCCCn2ccnc2)c(C)c1 (stereo not given),i,.,1,-0.23,-24,0
CS(=O)(=O)N1CCN(C(=O)COc2ccc3ccccc3c2)CC1,i,.,0,1.2,-3,0
SMILES,HSV replic up,Autophagy HCS,TNF death inh,Dynein cargo inh,Furin inh,L929 necroptosis
COc1cc(NC(=S)NC(=O)c2ccccc2F)ccc1NC(=O)c1ccco1,i,i,-4,1.2,-16,1
CCCOc1cc(N(CC)CC)ccc1/C=C(/C#N)c1nc2ccc(C)cc2[nH]1,.,+,2,-0.17,-6,2
CCOC(=O)/C(=C\c1ccccc1)C(=O)c1cc(C(C)=O)c(Nc2ccccc2)s1,i,+,-7,-0.35,-7,-1
Cn1c(CSCc2ccccc2)n[nH]c1=S,i,i,0,-0.57,-10,1
COc1cc2c(c(OC)c1CC=C(C)C)C[C@H](c1ccc(O)cc1O)CO2,i,.,.,.,.,.
CCCc1c(O)nc(SCC(=O)O)[nH]c1=O,i,i,0,-1.1,-13,18
CCCCN1CC(O)=C(c2nc(-c3ccc(Cl)cc3)cs2)C1=N,i,+,0,-0.48,-18,1
NC(=S)N/N=C/c1ccccc1OCCSc1ccc(Cl)cc1,i,i,-7,0.25,-13,-1
O=C(CSCC(=O)N1CCCc2ccccc21)Nc1nc(-c2ccccc2)cs1,i,i,4,2.9,-11,0
O=C(O)CNS(=O)(=O)c1c(Cl)cccc1Cl,i,.,2,-0.39,-29,1
CC(C)Cn1c(N)c(C(=O)COC(=O)c2ccc([N+](=O)[O-])o2)c(=O)n(C)c1=O,i,i,-6,-1.5,-20,-1
CCOC(=O)COc1ccccc1/C=C\[N+](=O)[O-],i,i,1,-3.6*,-21,2
Cc1ccc(CC(=O)Nc2ncc([N+](=O)[O-])s2)cc1,i,i,77*,0.8,-12,2
Cc1ccc(-c2c3c(=O)n(C)c(=O)n(C)c3c3nnc4ccccc4n23)cc1,.,i,-3,-0.68,-9,1
N=c1c2c(-c3ccccc3)c(-c3ccccc3)n(Cc3ccco3)c2ncn1Cc1ccccc1,i,+,-7,-0.91,-11,8
COC(=O)c1cnn(-c2nc(OC)cc(OC)n2)c1C,i,i,1,-0.066,1,0
CCCCSc1nc2c(cnn2-c2ccc(C)c(C)c2)c(=O)[nH]1,i,+,0,3.3,-2,1
CC1=CC(=C(C#N)C#N)C=C(C)N1Cc1ccccc1,i,i,-1,0.16,4,0
